In ChEMBL document CHEMBL3853331, “Preparation, Antiepileptic Activity, and Cardiovascular Safety of Dihydropyrazoles as Brain-Penetrant T-Type Calcium Channel Blockers” (J Med Chem, 2016):

What was measured:
[1] = Cmax in Beagle dog plasma at 10 mg/kg, po; assay type: ADME, organism-based, Canis lupus familiaris; set-up: dose 10 mg/kg, route oral
Procedure, shortened: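 Beagle dogs given a single oral dose of 10 mg/kg; plasma Cmax and Tmax determined.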

Rattus norvegicus = experiment: Anticonvulsant activity in WAG/Rij rat model of generalized nonconvulsive absence-like epilepsy assessed as decrease in total duration of spontaneous seizures at 100 mg/kg, po administered as single dose at beginning of nocturnal active phase measured over 12 hrs by radiotelometry relative to vehicle control
MDR1 = experiment: Apparent permeability across basolateral to apical side in MDCK cells expressing MDR1 (unknown origin) at 1 uM; assay type: ADME, cell-based, Canis lupus familiaris; details: dog
Procedure, shortened: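 MDR1-transfected MDCK cell monolayers. Compound tested at 1 µM. Apparent permeability measured in both directions, apical to basolateral and basolateral to apical. Efflux ratio taken from the two directional permeabilities.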

Compound `O=C(Nc1ccc(F)cc1)N1N=C(c2ccncc2)CC1c1ccc(F)cc1` (stereo not drawn) has a Cmax [1] of 160 nM, an inhibition in vivo at 100 mg/kg (Rattus norvegicus) of 62.2% and a Papp B→A at 1 µM (MDR1) of 44 ×10⁻⁶ cm/s.
